Data: ChEMBL document CHEMBL1156332, “Polysubstituted pyrazoles, part 6. Synthesis of some 1-(4-chlorophenyl)-4-hydroxy-1H-pyrazol-3-carbonyl derivatives linked to nitrogenous heterocyclic ring systems as potential antitumor agents” (2010)

What was measured:
Format in all cases: functional
K562 = test: Growth inhibition of human K562 cells after 48 hrs by sulforhodamine B assay; details: K562, 48 h
In short: (§1)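 NCI 60-line panel, five concentrations (0.01–100 µM) from DMSO stock diluted in medium with gentamicin. Cells were plated 24 h before dosing, with time-zero plates fixed at drug addition, then exposed 48 h at 37 °C, 5% CO₂. Adherent cells were fixed with cold TCA (10% final) and suspension cells with 16% TCA. Staining used 0.4% SRB, solubilised in 10 mM Tris and read at 515 nm. GI₅₀ was taken from log concentration–% growth curves.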

RPMI-8226 = test: Growth inhibition of human RPMI8226 cells after 48 hrs by sulforhodamine B assay; details: RPMI-8226, 48 h; in short: as §1
HOP-62 = test: Growth inhibition of human HOP62 cells after 48 hrs by sulforhodamine B assay; details: HOP-62, 48 h; in short: as §1
HOP-92 = test: Growth inhibition of human HOP92 cells after 48 hrs by sulforhodamine B assay; details: HOP-92, 48 h; in short: as §1
NCI-H226 = test: Growth inhibition of human NCI-H226 cells after 48 hrs by sulforhodamine B assay; details: NCI-H226, 48 h; in short: as §1
NCI-H460 = test: Growth inhibition of human NCI-H460 cells after 48 hrs by sulforhodamine B assay; details: NCI-H460, 48 h; in short: as §1
HCT-116 = test: Growth inhibition of human HCT116 cells after 48 hrs by sulforhodamine B assay; details: HCT-116, 48 h; in short: as §1
HCT-15 = test: Growth inhibition of human HCT15 cells after 48 hrs by sulforhodamine B assay; details: HCT-15, 48 h; in short: as §1
HT-29 = test: Growth inhibition of human HT-29 cells after 48 hrs by sulforhodamine B assay; details: HT-29, 48 h; in short: as §1
KM12 = test: Growth inhibition of human KM12 cells after 48 hrs by sulforhodamine B assay; details: KM12, 48 h; in short: as §1
SW-620 = test: Growth inhibition of human SW620 cells after 48 hrs by sulforhodamine B assay; details: SW-620, 48 h
In short: (§2)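 Adherent lines plated and held 24 h at 37 °C, 5% CO2, 100% humidity; time-zero plates TCA-fixed at drug addition. Drugs from DMSO stocks were made into five concentrations by 10-fold or half-log serial dilution and applied for 48 h continuous exposure. Cells were fixed with cold TCA (10% final) for 60 min at 4 °C, then stained with 0.4% SRB in 1% acetic acid for 10 min. Dye was solubilized in 10 mM Tris base and read at 515 nm. GI50 was taken from log concentration–growth curves.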

SF-268 = test: Growth inhibition of human SF268 cells after 48 hrs by sulforhodamine B assay; details: SF-268, 48 h; in short: as §1
SF-539 = test: Growth inhibition of human SF539 cells after 48 hrs by sulforhodamine B assay; details: SF-539, 48 h; in short: as §2
SNB-19 = test: Growth inhibition of human SNB19 cells after 48 hrs by sulforhodamine B assay; details: SNB-19, 48 h; in short: as §2
SNB-75 = test: Growth inhibition of human SNB75 cells after 48 hrs by sulforhodamine B assay; details: SNB-75, 48 h; in short: as §2
U-251 = test: Growth inhibition of human U251 cells after 48 hrs by sulforhodamine B assay; details: U-251, 48 h; in short: as §2
M14 = test: Growth inhibition of human M14 cells after 48 hrs by sulforhodamine B assay; details: M14, 48 h; in short: as §1
UACC-257 = test: Growth inhibition of human UACC257 cells after 48 hrs by sulforhodamine B assay; details: UACC-257, 48 h; in short: as §2
UACC-62 = test: Growth inhibition of human UACC62 cells after 48 hrs by sulforhodamine B assay; details: UACC-62, 48 h; in short: as §2
IGROV-1 = test: Growth inhibition of human IGROV1 cells after 48 hrs by sulforhodamine B assay; details: IGROV-1, 48 h; in short: as §1
OVCAR-3 = test: Growth inhibition of human OVCAR-3 cells after 48 hrs by sulforhodamine B assay; details: OVCAR-3, 48 h; in short: as §1
OVCAR-4 = test: Growth inhibition of human OVCAR4 cells after 48 hrs by sulforhodamine B assay; details: OVCAR-4, 48 h; in short: as §1
OVCAR-5 = test: Growth inhibition of human OVCAR5 cells after 48 hrs by sulforhodamine B assay; details: OVCAR-5, 48 h; in short: as §1
OVCAR-8 = test: Growth inhibition of human OVCAR8 cells after 48 hrs by sulforhodamine B assay; details: OVCAR-8, 48 h; in short: as §1
SK-OV-3 = test: Growth inhibition of human SKOV3 cells after 48 hrs by sulforhodamine B assay; details: SK-OV-3, 48 h; in short: as §2
786-0 = test: Growth inhibition of human 786-0 cells after 48 hrs by sulforhodamine B assay; details: 786-0, 48 h; in short: as §1
ACHN = test: Growth inhibition of human ACHN cells after 48 hrs by sulforhodamine B assay; in short: as §1
SN12C = test: Growth inhibition of human SN12C cells after 48 hrs by sulforhodamine B assay; in short: as §2
TK-10 = test: Growth inhibition of human TK10 cells after 48 hrs by sulforhodamine B assay; details: TK-10, 48 h; in short: as §2
DU-145 = test: Growth inhibition of human DU145 cells after 48 hrs by sulforhodamine B assay; details: DU-145, 48 h; in short: as §1
MCF7 = test: Growth inhibition of human MCF7 cells after 48 hrs by sulforhodamine B assay; details: MCF7, 48 h; in short: as §1
NCI/ADR-RES = test: Growth inhibition of human NCI/ADR-RES cells after 48 hrs by sulforhodamine B assay; in short: as §1
[1] = Growth inhibition of human Hs 578T cells after 48 hrs by sulforhodamine B assay; in short: as §1
MDA-MB-435 = test: Growth inhibition of human MDA-MB-435 cells after 48 hrs by sulforhodamine B assay; details: MDA-MB-435, 48 h; in short: as §1
MDA-MB-468 = test: Growth inhibition of human MDA-MB-468 cells after 48 hrs by sulforhodamine B assay; details: MDA-MB-468, 48 h; in short: as §1
[2] = Cytotoxicity against human leukemia cells after 48 hrs by sulforhodamine B assay; details: Leukemia cell
In short: (§3)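 NCI five-dose screen: about 60 human tumour lines grouped into nine subpanels were plated and incubated 24 h before dosing. Compounds went in as DMSO stock and were diluted in medium to five final concentrations (0.01–100 µM). Exposure was 48 h continuous at 37 °C, 5% CO₂, followed by TCA fixation and SRB staining read at 515 nm. Per-line GI₅₀, TGI and LC₅₀ came from log concentration–% growth curves, averaged per subpanel as MG-MID.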

[3] = Cytotoxicity against human lung cancer cells after 48 hrs by sulforhodamine B assay; details: Cancer cell lines; in short: as §3
[4] = Cytotoxicity against human colon cancer cells after 48 hrs by sulforhodamine B assay; details: Cancer cell lines; in short: as §3
[5] = Cytotoxicity against human renal cancer cells after 48 hrs by sulforhodamine B assay; details: Cancer cell lines; in short: as §3
[6] = Cytotoxicity against human prostate cancer cells after 48 hrs by sulforhodamine B assay; details: Cancer cell lines; in short: as §3
[7] = Cytotoxicity against human breast cancer cells after 48 hrs by sulforhodamine B assay; details: Cancer cell lines; in short: as §3

CC1=NN(C(=O)c2nn(-c3ccc(Cl)cc3)cc2O)C(=O)C1
GI50 (K562): 650 nM
GI50 (RPMI-8226): 1660 nM
GI50 (HOP-62): 1330 nM
GI50 (HOP-92): 3670 nM
GI50 (NCI-H226): 1400 nM
GI50 (NCI-H460): 370 nM
GI50 (HCT-116): 680 nM
GI50 (HCT-15): 680 nM
GI50 (HT-29): 6160 nM
GI50 (KM12): 2270 nM
GI50 (SW-620): 3410 nM
GI50 (SF-268): 490 nM
GI50 (SF-539): 1700 nM
GI50 (SNB-19): 3160 nM
GI50 (SNB-75): 530 nM
GI50 (U-251): 410 nM
GI50 (M14): 1780 nM
GI50 (UACC-257): 1060 nM
GI50 (UACC-62): 1800 nM
GI50 (IGROV-1): 510 nM
GI50 (OVCAR-3): 1210 nM
GI50 (OVCAR-4): 2400 nM
GI50 (OVCAR-5): 3.32 µM
GI50 (OVCAR-8): 1490 nM
GI50 (SK-OV-3): 1530 nM
GI50 (786-0): 6.45 µM
GI50 (ACHN): 880 nM
GI50 (SN12C): 1420 nM
GI50 (TK-10): 790 nM
GI50 (DU-145): 5220 nM
GI50 (MCF7): 3610 nM
GI50 (NCI/ADR-RES): 1890 nM
GI50 [1]: 280 nM
GI50 (MDA-MB-435): 1200 nM
GI50 (MDA-MB-468): 4570 nM
GI50 [2]: 1030 nM
TGI [2]: 52.9 µM
GI50 [3]: 1820 nM
TGI [3]: 78.2 µM
GI50 [4]: 3090 nM
TGI [4]: 95.4 µM
GI50 [5]: 1670 nM
TGI [5]: 77 µM
GI50 [6]: 5220 nM
GI50 [7]: 2020 nM
TGI [7]: 90.1 µM

O=C1CC(=O)N(C(=O)c2nn(-c3ccc(Cl)cc3)cc2O)N1
GI50 (K562): 290 nM
GI50 (RPMI-8226): 380 nM
GI50 (HOP-62): 510 nM
GI50 (HOP-92): 500 nM
GI50 (NCI-H226): 730 nM
GI50 (NCI-H460): 310 nM
GI50 (HCT-116): 340 nM
GI50 (HCT-15): 490 nM
GI50 (HT-29): 580 nM
GI50 (KM12): 1160 nM
GI50 (SW-620): 2320 nM
GI50 (SF-268): 510 nM
GI50 (SF-539): 370 nM
GI50 (SNB-19): 510 nM
GI50 (SNB-75): 240 nM
GI50 (U-251): 180 nM
GI50 (M14): 710 nM
GI50 (UACC-257): 1860 nM
GI50 (UACC-62): 390 nM
GI50 (IGROV-1): 380 nM
GI50 (OVCAR-3): 930 nM
GI50 (OVCAR-4): 1520 nM
GI50 (OVCAR-5): 8.08 µM
GI50 (OVCAR-8): 640 nM
GI50 (SK-OV-3): 1920 nM
GI50 (786-0): 3.77 µM
GI50 (ACHN): 580 nM
GI50 (SN12C): 500 nM
GI50 (TK-10): 350 nM
GI50 (DU-145): 980 nM
GI50 (MCF7): 1560 nM
GI50 (NCI/ADR-RES): 940 nM
GI50 [1]: 190 nM
GI50 (MDA-MB-435): 330 nM
GI50 (MDA-MB-468): 720 nM
GI50 [2]: 420 nM
TGI [2]: 10.8 µM
GI50 [3]: 510 nM
TGI [3]: 80.3 µM
GI50 [4]: 1510 nM
TGI [4]: 86.2 µM
GI50 [5]: 850 nM
TGI [5]: 71.8 µM
GI50 [6]: 670 nM
GI50 [7]: 820 nM
TGI [7]: 79.6 µM

Cc1c2c(nn1C(=O)c1nn(-c3ccc(Cl)cc3)cc1O)-c1ccccc1CC2
GI50 (K562): 30 nM
GI50 (RPMI-8226): 38 nM
GI50 (HOP-62): 44 nM
GI50 (HOP-92): 52 nM
GI50 (NCI-H226): 45 nM
GI50 (NCI-H460): 28 nM
GI50 (HCT-116): 34 nM
GI50 (HCT-15): 52 nM
GI50 (HT-29): 241 nM
GI50 (KM12): 70 nM
GI50 (SW-620): 360 nM
GI50 (SF-268): 48 nM
GI50 (SF-539): 41 nM
GI50 (SNB-19): 45 nM
GI50 (SNB-75): 29 nM
GI50 (U-251): 31 nM
GI50 (M14): 96 nM
GI50 (UACC-257): 210 nM
GI50 (UACC-62): 51 nM
GI50 (IGROV-1): 43 nM
GI50 (OVCAR-3): 99 nM
GI50 (OVCAR-4): 264 nM
GI50 (OVCAR-5): 0.072 µM
GI50 (OVCAR-8): 53 nM
GI50 (SK-OV-3): 160 nM
GI50 (786-0): 0.319 µM
GI50 (ACHN): 48 nM
GI50 (SN12C): 41 nM
GI50 (TK-10): 33 nM
GI50 (DU-145): 50 nM
GI50 (MCF7): 121 nM
GI50 (NCI/ADR-RES): 46 nM
GI50 [1]: 21 nM
GI50 (MDA-MB-435): 37 nM
GI50 (MDA-MB-468): 262 nM
GI50 [2]: 42 nM
TGI [2]: 10.2 µM
GI50 [3]: 47 nM
TGI [3]: 68.1 µM
GI50 [4]: 221 nM
TGI [4]: 86.3 µM
GI50 [5]: 92 nM
TGI [5]: 67.7 µM
GI50 [6]: 44 nM
GI50 [7]: 82 nM
TGI [7]: 91.7 µM
